Experimental data taken from ChEMBL document CHEMBL4715780, “Biological evaluation of tetracationic compounds based on two 1,4-diazabicyclo[2.2.2]octane moieties connected by different linkers” (Bioorg Med Chem, 2016).

Columns and labels:
[1] = Selectivity index, ratio of CC50 for HEK293T cells assessed as reduction in cell viability measured after 24 hrs by MTT assay to MIC for Pseudomonas aeruginosa ATCC 9027 assessed as bacterial growth inhibition by CLSI protocol based serial microdilution method; assay type: toxicity; conditions: human, read-out: Selectivity Index
[2] = test system: Staphylococcus aureus; assay: Antibacterial activity against methicillin-resistant Staphylococcus aureus CEMTC 1732 assessed as bacterial growth inhibition by CLSI protocol based serial microdilution method; assay type: functional
[3] = test system: Salmonella typhimurium; assay: Antibacterial activity against Salmonella enterica ATCC 14028 assessed as bacterial growth inhibition by CLSI protocol based serial microdilution method; assay type: functional, Salmonella enterica subsp. enterica serovar Typhimurium
[4] = test system: Pseudomonas aeruginosa; assay: Antibacterial activity against Pseudomonas aeruginosa ATCC 9027 assessed as bacterial growth inhibition by CLSI protocol based serial microdilution method; assay type: functional
[5] = test system: Pseudomonas aeruginosa; assay: Bactericidal activity against Pseudomonas aeruginosa ATCC 9027 assessed as colony forming unit at 2.5 ug/ml measured at 22 hrs by time kill assay (reference value: 1.7 x 10^9 CFU/ml); assay type: functional; conditions: dose 2.5 µg/ml
Procedure, shortened: (§1)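 Overnight Pseudomonas aeruginosa culture adjusted in Mueller–Hinton broth to about 2.5 × 10⁵ CFU/mL. Compound added at 2.5, 5 or 10 µg/mL, then incubated at 37 °C with shaking (580 rpm) for 22 h. Viable colonies counted on plates at 2, 4, 6, 8 and 22 h. Quantification limit 100 CFU/mL; triplicate.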

[6] = test system: Staphylococcus aureus; assay: Antibacterial activity against methicillin-resistant Staphylococcus aureus CEMTC 1733 assessed as concentration required to inhibit visible growth by CLSI protocol based serial microdilution method; assay type: functional
[7] = test system: Staphylococcus aureus; assay: Antibacterial activity against methicillin-resistant Staphylococcus aureus CEMTC 707 assessed as bacterial growth inhibition by CLSI protocol based serial microdilution method; assay type: functional
[8] = test system: Staphylococcus aureus; assay: Antibacterial activity against methicillin-resistant Staphylococcus aureus CEMTC 1733 assessed as bacterial growth inhibition by CLSI protocol based serial microdilution method; assay type: functional
[9] = test system: Staphylococcus aureus; assay: Bactericidal activity against […] Staphylococcus aureus ATCC 25923 assessed as colony forming unit at 2.5 ug/ml measured at 6 hrs by time kill assay (reference value: 1.2 x 10^6 CFU/ml); assay type: functional; conditions: dose 2.5 µg/ml
Procedure, shortened: (§2)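 S. aureus overnight culture was adjusted in MHB to ~8 × 10⁵ CFU/mL. Compound was added and the mixture incubated at 37 °C with shaking (580 rpm) for 22 h. Aliquots were plated for colony counts at 2, 4, 6, 8 and 22 h, with a quantification limit of 100 CFU/mL. Runs were done in triplicate.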

[10] = test system: Pseudomonas aeruginosa; assay: Bactericidal activity against Pseudomonas aeruginosa ATCC 9027 assessed as colony forming unit at 10 ug/ml measured at 22 hrs by time kill assay (reference value: 1.7 x 10^9 CFU/ml); assay type: functional; conditions: dose 10 µg/ml; procedure, shortened: as §1
[11] = test system: Pseudomonas aeruginosa; assay: Bactericidal activity against Pseudomonas aeruginosa ATCC 9027 assessed as reduction in colony forming unit at 5 ug/ml measured at 22 hrs by time kill assay relative to control; assay type: functional; set-up: scale not given: the % may be the effect or the level left; conditions: dose 5 µg/ml; procedure, shortened: as §1
[12] = test system: Staphylococcus aureus; assay: Antibacterial activity against methicillin-resistant Staphylococcus aureus CEMTC 707 assessed as concentration required to inhibit visible growth by CLSI protocol based serial microdilution method; assay type: functional
[13] = test system: Staphylococcus aureus; assay: Bactericidal activity against […] Staphylococcus aureus ATCC 25923 assessed as colony forming unit at 5 ug/ml measured at 8 hrs by time kill assay (reference value: 2.7 x 10^8 CFU/ml); assay type: functional; conditions: dose 5 µg/ml; procedure, shortened: as §2
[14] = Selectivity index, ratio of CC50 for HEK293T cells assessed as reduction in cell viability measured after 24 hrs by MTT assay to MIC for Salmonella enterica ATCC 14028 assessed as bacterial growth inhibition by CLSI protocol based serial microdilution method; assay type: toxicity; conditions: human, read-out: Selectivity Index
[15] = test system: Staphylococcus aureus; assay: Antibacterial activity against methicillin-resistant Staphylococcus aureus CEMTC 1850 assessed as bacterial growth inhibition by CLSI protocol based serial microdilution method; assay type: functional
[16] = Selectivity index, ratio of CC50 for HEK293T cells assessed as reduction in cell viability measured after 24 hrs by MTT assay to MIC for Escherichia coli ATCC 25922 assessed as bacterial growth inhibition by CLSI protocol based serial microdilution method; assay type: toxicity; conditions: human, read-out: Selectivity Index
[17] = test system: Escherichia coli; assay: Antibacterial activity against Escherichia coli ATCC 25922 assessed as concentration required to inhibit visible growth by CLSI protocol based serial microdilution method; assay type: functional
[18] = test system: Staphylococcus aureus; assay: Bactericidal activity against […] Staphylococcus aureus ATCC 25923 assessed as colony forming unit at 1.25 ug/ml measured at 4 hrs by time kill assay (reference value: 7.8 x 10^6 CFU/ml); assay type: functional; conditions: dose 1.25 µg/ml; procedure, shortened: as §2
[19] = test system: Staphylococcus aureus; assay: Antibacterial activity against […] Staphylococcus aureus ATCC 25923 assessed as bacterial growth inhibition by CLSI protocol based serial microdilution method; assay type: functional
[20] = test system: Pseudomonas aeruginosa; assay: Bactericidal activity against Pseudomonas aeruginosa ATCC 9027 assessed as reduction in colony forming unit at 2.5 ug/ml measured at 6 hrs by time kill assay relative to control; assay type: functional; set-up: scale not given: the % may be the effect or the level left; conditions: dose 2.5 µg/ml; procedure, shortened: as §1
[21] = test system: Staphylococcus aureus; assay: Bactericidal activity against […] Staphylococcus aureus ATCC 25923 assessed as colony forming unit at 5 ug/ml measured at 6 hrs by time kill assay (reference value: 1.2 x 10^6 CFU/ml); assay type: functional; conditions: dose 5 µg/ml; procedure, shortened: as §2
[22] = test system: Citrobacter freundii; assay: Antibacterial activity against Citrobacter freundii ATCC 8090 assessed as bacterial growth inhibition by CLSI protocol based serial microdilution method; assay type: functional
[23] = test system: Staphylococcus aureus; assay: Antibacterial activity against methicillin-resistant Staphylococcus aureus CEMTC 675 assessed as bacterial growth inhibition by CLSI protocol based serial microdilution method; assay type: functional
[24] = test system: Proteus vulgaris; assay: Antibacterial activity against Proteus vulgaris ATCC 6380 assessed as concentration required to inhibit visible growth by CLSI protocol based serial microdilution method; assay type: functional
[25] = test system: Pseudomonas aeruginosa; assay: Antibacterial activity against Pseudomonas aeruginosa ATCC 9027 assessed as concentration required to inhibit visible growth by CLSI protocol based serial microdilution method; assay type: functional
[26] = test system: Pseudomonas aeruginosa; assay: Bactericidal activity against Pseudomonas aeruginosa ATCC 9027 assessed as colony forming unit at 2.5 ug/ml measured at 4 hrs by time kill assay (reference value: 1.2 x 10^7 CFU/ml); assay type: functional; conditions: dose 2.5 µg/ml; procedure, shortened: as §1
[27] = test system: Enterococcus faecalis; assay: Antibacterial activity against Enterococcus faecalis ATCC 51299 assessed as concentration required to inhibit visible growth by CLSI protocol based serial microdilution method; assay type: functional
[28] = test system: Pseudomonas aeruginosa; assay: Bactericidal activity against Pseudomonas aeruginosa ATCC 9027 assessed as reduction in colony forming unit at 10 ug/ml measured at 22 hrs by time kill assay relative to control; assay type: functional; set-up: scale not given: the % may be the effect or the level left; conditions: dose 10 µg/ml; procedure, shortened: as §1
[29] = test system: Pseudomonas aeruginosa; assay: Bactericidal activity against Pseudomonas aeruginosa ATCC 9027 assessed as reduction in colony forming unit at 5 ug/ml measured at 6 hrs by time kill assay relative to control; assay type: functional; set-up: scale not given: the % may be the effect or the level left; conditions: dose 5 µg/ml; procedure, shortened: as §1
[30] = test system: Pseudomonas aeruginosa; assay: Bactericidal activity against Pseudomonas aeruginosa ATCC 9027 assessed as colony forming unit at 10 ug/ml measured at 2 hrs by time kill assay (reference value: 3.6 x 10^5 CFU/ml); assay type: functional; conditions: dose 10 µg/ml; procedure, shortened: as §1
[31] = test system: Staphylococcus aureus; assay: Antibacterial activity against […] Staphylococcus aureus ATCC 25923 assessed as concentration required to inhibit visible growth by CLSI protocol based serial microdilution method; assay type: functional
[32] = test system: Staphylococcus aureus; assay: Bactericidal activity against […] Staphylococcus aureus ATCC 25923 assessed as colony forming unit at 1.25 ug/ml measured at 8 hrs by time kill assay (reference value: 2.7 x 10^8 CFU/ml); assay type: functional; conditions: dose 1.25 µg/ml; procedure, shortened: as §2

Compound | selectivity ratio at 24 h [1] | MIC [2] | MIC [3] | MIC [4] | Activity [5] | MBC [6] | MIC [7] | MIC [8] | Activity [9] | Activity [10] | Activity [11] | MBC [12] | Activity [13] | selectivity ratio at 24 h [14] | MIC [15] | selectivity ratio at 24 h [16] | MBC [17] | Activity [18] | MIC [19] | Activity [20] | also measured
CCCCCCCCCCCC[N+]12CC[N+](CCC[N+]34CC[N+](CCCCCCCCCCCC)(CC3)CC4)(CC1)CC2 | 4 | 0.5 µg/mL | 1.6 µg/mL | 1.6 µg/mL | <100 CFU/ml | 1 µg/mL | 0.5 µg/mL | 1 µg/mL | <100 CFU/ml | <100 CFU/ml | >=99.9% | 1 µg/mL | <100 CFU/ml | 4 | 1 µg/mL | 4 | 3.1 µg/mL | <100 CFU/ml | 0.3 µg/mL | >=99.9% | Activity [21]: <100 CFU/ml; MIC [22]: 1.6 µg/mL; MIC [23]: 0.5 µg/mL; MBC [24]: > 100 µg/mL; MBC [25]: 3.1 µg/mL; Activity [26]: <100 CFU/ml; MBC [27]: 3.1 µg/mL; Activity [28]: >=99.9%; Activity [29]: >=99.9%; Activity [30]: <100 CFU/ml; MBC [31]: 1.2 µg/mL; Activity [32]: <100 CFU/ml
CCCCCCCCCCCC[N+]12CC[N+](Cc3ccccc3C[N+]34CC[N+](CCCCCCCCCCCC)(CC3)CC4)(CC1)CC2 | 3 | 0.5 µg/mL | 16 µg/mL | 1.6 µg/mL | 100 CFU/ml | 1 µg/mL | 0.5 µg/mL | 1 µg/mL | <100 CFU/ml | <100 CFU/ml | >=99.9% | 1 µg/mL | <100 CFU/ml | 3 | 0.5 µg/mL | 3 | 3.1 µg/mL | <100 CFU/ml | 0.6 µg/mL | >=99.9% | Activity [21]: <100 CFU/ml; MIC [22]: 1.6 µg/mL; MIC [23]: 0.5 µg/mL; MBC [24]: > 100 µg/mL; MBC [25]: 3.1 µg/mL; Activity [26]: 1300 CFU/ml; MBC [27]: 1.6 µg/mL; Activity [28]: >=99.9%; Activity [29]: >=99.9%; Activity [30]: <100 CFU/ml; MBC [31]: 1.2 µg/mL; Activity [32]: <100 CFU/ml
